Source: BindingDB's records for doi:10.1016/s0960-894x(03)00033-7 (Astrazeneca R&D, 2003)

Key:
[1] = biological target: Delta-type opioid receptor (Homo sapiens, UniProt P41143); assay: ChEBML_145338
Description: Inhibition of [125I]deltorphin binding to human delta opioid receptor from membranes of HEK293 cells

Mu-type opioid receptor = Mu-type opioid receptor (Homo sapiens, UniProt P35372); assay: Inhibition of [125I]Enkephalin binding to human mu opioid receptor from membranes of HEK293 cells
Method in brief: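 Filter binding on membranes of HEK293 cells overexpressing human mu opioid receptor, measuring displacement of [125I]-Enkephalin. IC50 came from full dose–response curves on purified material, in single determinations.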

Mu-type opioid receptor, sequence (P35372 whole entry): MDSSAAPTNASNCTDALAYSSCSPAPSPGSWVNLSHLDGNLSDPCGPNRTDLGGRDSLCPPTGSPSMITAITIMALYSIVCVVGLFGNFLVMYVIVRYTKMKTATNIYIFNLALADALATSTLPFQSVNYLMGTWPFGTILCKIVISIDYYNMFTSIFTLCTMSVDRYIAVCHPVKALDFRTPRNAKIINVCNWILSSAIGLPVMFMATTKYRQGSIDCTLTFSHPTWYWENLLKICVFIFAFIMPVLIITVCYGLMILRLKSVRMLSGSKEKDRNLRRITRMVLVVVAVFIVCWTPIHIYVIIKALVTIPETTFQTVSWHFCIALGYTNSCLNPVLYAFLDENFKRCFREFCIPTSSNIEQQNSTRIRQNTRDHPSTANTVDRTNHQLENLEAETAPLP
Delta-type opioid receptor, sequence (P41143 whole entry): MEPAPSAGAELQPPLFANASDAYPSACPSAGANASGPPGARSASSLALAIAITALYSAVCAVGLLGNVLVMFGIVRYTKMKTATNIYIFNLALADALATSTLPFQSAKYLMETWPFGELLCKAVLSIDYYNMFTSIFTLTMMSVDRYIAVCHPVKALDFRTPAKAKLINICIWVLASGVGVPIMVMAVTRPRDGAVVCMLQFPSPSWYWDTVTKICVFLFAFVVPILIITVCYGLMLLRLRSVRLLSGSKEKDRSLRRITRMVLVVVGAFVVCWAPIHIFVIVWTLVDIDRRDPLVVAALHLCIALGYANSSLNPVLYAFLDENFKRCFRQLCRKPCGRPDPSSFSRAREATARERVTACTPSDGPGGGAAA

O=c1c(-c2ccccc2)cccn1C(CN1CCCC1)c1ccccc1 (configuration not stated) [3-Phenyl-1-(1-phenyl-2-pyrrolidin-1-yl-ethyl)-1H-pyridin-2-one]
IC50 [1]: > 10 µM
IC50 (Mu-type opioid receptor): > 10 µM
